According to ChEMBL document CHEMBL1151448, “Comparative antianaerobic activities of doripenem determined by MIC and time-kill analysis” (2008):
≈ marks a conversion by molar mass, not a printed value. Calls of active or inactive are those of the source. The rule behind the calls is not given here.

Legend:
Clostridioides difficile [1] = test: Antimicrobial activity against Clostridium difficile isolated from intra-abdominal infection and pelvic inflammatory disease patients after 48 hrs by agar dilution method; assay type: functional
How it was run: (§1)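 CLSI agar dilution on brucella blood agar supplemented with laked sheep blood, hemin and vitamin K. Inocula of about 1 × 10^5 CFU/spot were applied by Steers replicator, and plates were incubated 48 h at 35°C in an anaerobic glove box. MIC was the concentration giving marked growth reduction versus the anaerobic control plate. QC strains were included each run, and β-lactamase was detected by Cefinase disk.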

Clostridium cadaveris = test: Antimicrobial activity against Clostridium cadaveris isolated from intra-abdominal infection and pelvic inflammatory disease patients after 48 hrs by agar dilution method; assay type: functional; how it was run: as §1
Fusobacterium nucleatum = test: Bactericidal activity against beta lactamase-positive Fusobacterium nucleatum isolated from intra-abdominal infection and pelvic inflammatory disease patients assessed as bacterial killing at 2 times MIC after 48 hrs by time kill analysis; assay type: functional
How it was run: (§2)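 Anaerobic macrodilution time-kill. Inoculum from brucella blood plates, prepared and diluted in prereduced brucella broth inside the anaerobe chamber. Final 10^6 to 10^7 CFU/ml in prereduced brucella broth with 5% laked horse blood cells, 5 μg/ml hemin and 1 μg/ml vitamin K1. […] Shaken at 35°C for 48 h. Viable counts taken at 6, 12, 24 and 48 h. 99.9% kill taken as bactericidal.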

Finegoldia magna [2] = test: Bactericidal activity against beta lactamase-positive Finegoldia magna isolated from intra-abdominal infection and pelvic inflammatory disease patients assessed as 99.9% bacterial killing at 2 times MIC after 48 hrs by time kill analysis; assay type: functional, organism-based
How it was run: (§3)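 Macrodilution time-kill in prereduced brucella broth with 5% laked horse blood, hemin 5 μg/ml and vitamin K1 1 μg/ml, at final inoculum 10^6–10^7 CFU/ml. […] Viable counts were taken at 6, 12, 24 and 48 h on plates incubated 48 h anaerobically. 99.9% kill was taken as bactericidal.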

Clostridium perfringens [3] = test: Bactericidal activity against Clostridium perfringens isolated from intra-abdominal infection and pelvic inflammatory disease patients assessed as bacterial killing at MIC after 24 hrs by time kill analysis; assay type: functional
How it was run: (§4)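 Time-kill in prereduced brucella broth with 5% laked horse blood cells, hemin and vitamin K1. […] Viable counts taken at 6, 12, 24 and 48 h, plates incubated 48 h anaerobically. Kill scored as 90%, 99% or 99.9%; 99.9% defines bactericidal.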

Bacteroides ovatus = test: Antimicrobial activity against beta lactamase-positive Bacteroides ovatus isolated from intra-abdominal infection and pelvic inflammatory disease patients after 48 hrs by agar dilution method; assay type: functional; how it was run: as §1
Finegoldia magna [4] = test: Antimicrobial activity against Finegoldia magna isolated from intra-abdominal infection and pelvic inflammatory disease patients after 48 hrs by agar dilution method; assay type: functional; how it was run: as §1
Prevotella buccae = test: Antimicrobial activity against beta lactamase-positive Prevotella buccae isolated from intra-abdominal infection and pelvic inflammatory disease patients after 48 hrs by agar dilution method; assay type: functional; settings: Segatella buccae; how it was run: as §1
[5] = system: Peptostreptococcus anaerobius; test: Antimicrobial activity against Peptostreptococcus anaerobius isolated from intra-abdominal infection and pelvic inflammatory disease patients after 48 hrs by agar dilution method; assay type: functional; how it was run: as §1
Bacteroides fragilis [6] = test: Bactericidal activity against beta lactamase-positive Bacteroides fragilis isolated from intra-abdominal infection and pelvic inflammatory disease patients assessed as bacterial killing at MIC after 24 hrs by time kill analysis; assay type: functional; how it was run: as §3
Bacteroides fragilis [7] = test: Antimicrobial activity against beta lactamase-positive Bacteroides fragilis isolated from intra-abdominal infection and pelvic inflammatory disease patients after 48 hrs by time kill analysis; assay type: functional
How it was run: (§5)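 The MIC was read by inspecting macrodilution time-kill tubes. Vials held prereduced brucella broth with 5% laked horse blood cells, hemin 5 μg/ml and vitamin K1 1 μg/ml. Final inoculum was 10^6–10^7 CFU/ml, prepared inside the anaerobe chamber. Vials were incubated 48 h at 35°C in a shaking water bath.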

Clostridium perfringens [8] = test: Antimicrobial activity against Clostridium perfringens isolated from intra-abdominal infection and pelvic inflammatory disease patients after 48 hrs by time kill analysis; assay type: functional
How it was run: (§6)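 Macrodilution in prereduced brucella broth with 5% laked horse blood cells, 5 μg/ml hemin and 1 μg/ml vitamin K1. Final inoculum 10^6 to 10^7 CFU/ml, prepared inside the anaerobe chamber. Vials incubated 48 h at 35°C in a shaking water bath. MIC read by inspecting the time-kill tubes, alongside an antibiotic-free growth control.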

Clostridium perfringens [9] = test: Bactericidal activity against Clostridium perfringens isolated from intra-abdominal infection and pelvic inflammatory disease patients assessed as bacterial killing at 2 times MIC after 48 hrs by time kill analysis; assay type: functional; how it was run: as §4
[10] = system: Porphyromonas asaccharolytica; test: Antimicrobial activity against Porphyromonas asaccharolyticus isolated from intra-abdominal infection and pelvic inflammatory disease patients after 48 hrs by agar dilution method; assay type: functional; how it was run: as §1
[11] = system: Bacteroides thetaiotaomicron; test: Antimicrobial activity against beta lactamase-positive Bacteroides thetaiotaomicron isolated from intra-abdominal infection and pelvic inflammatory disease patients after 48 hrs by time kill analysis; assay type: functional; how it was run: as §5
Finegoldia magna [12] = test: Bactericidal activity against beta lactamase-positive Finegoldia magna isolated from intra-abdominal infection and pelvic inflammatory disease patients assessed as bacterial killing at MIC after 24 hrs by time kill analysis; assay type: functional; how it was run: as §2
Porphyromonas levii = test: Antimicrobial activity against Porphyromonas levii isolated from intra-abdominal infection and pelvic inflammatory disease patients after 48 hrs by agar dilution method; assay type: functional; how it was run: as §1
[13] = system: Fusobacterium necrophorum; test: Antimicrobial activity against Fusobacterium necrophorum isolated from intra-abdominal infection and pelvic inflammatory disease patients after 48 hrs by agar dilution method; assay type: functional; how it was run: as §1
[14] = system: Clostridium paraputrificum; test: Antimicrobial activity against Clostridium paraputrificum isolated from intra-abdominal infection and pelvic inflammatory disease patients after 48 hrs by agar dilution method; assay type: functional; how it was run: as §1
Fusobacterium mortiferum = test: Antimicrobial activity against beta lactamase-positive Fusobacterium mortiferum isolated from intra-abdominal infection and pelvic inflammatory disease patients after 48 hrs by agar dilution method; assay type: functional; how it was run: as §1
Prevotella bivia = test: Antimicrobial activity against beta lactamase-positive Prevotella bivia isolated from intra-abdominal infection and pelvic inflammatory disease patients after 48 hrs by agar dilution method; assay type: functional; how it was run: as §1
Prevotella denticola = test: Antimicrobial activity against beta lactamase-positive Prevotella denticola isolated from intra-abdominal infection and pelvic inflammatory disease patients after 48 hrs by agar dilution method; assay type: functional; how it was run: as §1
Prevotella intermedia [15] = test: Antimicrobial activity against beta lactamase-positive Prevotella intermedia isolated from intra-abdominal infection and pelvic inflammatory disease patients after 48 hrs by agar dilution method; assay type: functional; how it was run: as §1
Clostridioides difficile [16] = test: Antimicrobial activity against Clostridium difficile isolated from intra-abdominal infection and pelvic inflammatory disease patients after 48 hrs by time kill analysis; assay type: functional; how it was run: as §6
Prevotella intermedia [17] = test: Bactericidal activity against beta lactamase-positive Prevotella intermedia isolated from intra-abdominal infection and pelvic inflammatory disease patients assessed as bacterial killing at 2 times MIC after 48 hrs by time kill analysis; assay type: functional; how it was run: as §2
[18] = system: Parabacteroides distasonis; test: Antimicrobial activity against beta lactamase-positive Bacteroides distasonis isolated from intra-abdominal infection and pelvic inflammatory disease patients after 48 hrs by agar dilution method; assay type: functional; how it was run: as §1

C[C@@H](O)[C@H]1C(=O)N2C(C(=O)O)=C(SCCNC=N)C[C@H]12 [IMIPENEM ANHYDROUS]
MIC50 (Clostridioides difficile [1]): 8 µg/mL (≈ 26.7 µM) | MIC90 (Clostridioides difficile [1]): 8 µg/mL (≈ 26.7 µM) | MIC (Clostridium cadaveris): 0.125 µg/mL (≈ 0.418 µM) | Activity (Fusobacterium nucleatum): 99% | Activity (Finegoldia magna [2]): inactive | Activity (Clostridium perfringens [3]): 90% | MIC50 (Bacteroides ovatus): 0.25 µg/mL (≈ 0.835 µM) | MIC90 (Bacteroides ovatus): 0.5 µg/mL (≈ 1.67 µM) | MIC50 (Finegoldia magna [4]): 0.06 µg/mL (≈ 0.2 µM) | MIC90 (Finegoldia magna [4]): 0.06 µg/mL (≈ 0.2 µM) | MIC (Prevotella buccae): 0.03 µg/mL (≈ 0.1 µM) | MIC50 (Prevotella buccae): 0.03 µg/mL (≈ 0.1 µM) | MIC90 (Prevotella buccae): 0.03 µg/mL (≈ 0.1 µM) | MIC [5]: 0.06 µg/mL (≈ 0.2 µM) | MIC50 [5]: 0.06 µg/mL (≈ 0.2 µM) | MIC90 [5]: 1 µg/mL (≈ 3.34 µM) | Activity (Bacteroides fragilis [6]): 90% | MIC (Bacteroides fragilis [7]): 0.06 µg/mL (≈ 0.2 µM) | MIC (Clostridium perfringens [8]): 0.06 µg/mL (≈ 0.2 µM) | Activity (Clostridium perfringens [9]): 99% | MIC [10]: ≤ 0.016 µg/mL | MIC [11]: 0.25 µg/mL (≈ 0.835 µM) | Activity (Finegoldia magna [12]): 90% | MIC (Porphyromonas levii): ≤ 0.016 µg/mL | MIC [13]: ≤ 0.016 µg/mL | MIC50 [13]: ≤ 0.016 µg/mL | MIC90 [13]: 0.25 µg/mL (≈ 0.835 µM) | MIC [14]: 0.5 µg/mL (≈ 1.67 µM) | MIC50 (Fusobacterium mortiferum): 1 µg/mL (≈ 3.34 µM) | MIC90 (Fusobacterium mortiferum): 1 µg/mL (≈ 3.34 µM) | MIC50 (Prevotella bivia): 0.03 µg/mL (≈ 0.1 µM) | MIC90 (Prevotella bivia): 0.06 µg/mL (≈ 0.2 µM) | MIC50 (Prevotella denticola): 0.03 µg/mL (≈ 0.1 µM) | MIC90 (Prevotella denticola): 0.06 µg/mL (≈ 0.2 µM) | MIC50 (Prevotella intermedia [15]): 0.03 µg/mL (≈ 0.1 µM) | MIC90 (Prevotella intermedia [15]): 0.125 µg/mL (≈ 0.418 µM) | MIC (Clostridioides difficile [16]): 4 µg/mL (≈ 13.4 µM) | Activity (Prevotella intermedia [17]): 99% | MIC50 [18]: 0.5 µg/mL (≈ 1.67 µM) | MIC90 [18]: 1 µg/mL (≈ 3.34 µM)

C[C@@H](O)[C@H]1C(=O)N2C(C(=O)O)=C(S[C@@H]3CN[C@H](C(=O)N(C)C)C3)[C@H](C)[C@H]12 [MEROPENEM]
MIC50 (Clostridioides difficile [1]): 2 µg/mL (≈ 5.22 µM) | MIC90 (Clostridioides difficile [1]): 4 µg/mL (≈ 10.4 µM) | MIC (Clostridium cadaveris): 0.03 µg/mL (≈ 0.0782 µM) | Activity (Fusobacterium nucleatum): 99% | Activity (Finegoldia magna [2]): inactive | Activity (Clostridium perfringens [3]): 90% | MIC (Bacteroides ovatus): 0.25 µg/mL (≈ 0.652 µM) | MIC50 (Bacteroides ovatus): 0.25 µg/mL (≈ 0.652 µM) | MIC90 (Bacteroides ovatus): 0.5 µg/mL (≈ 1.3 µM) | MIC (Finegoldia magna [4]): 0.06 µg/mL (≈ 0.156 µM) | MIC50 (Finegoldia magna [4]): 0.06 µg/mL (≈ 0.156 µM) | MIC90 (Finegoldia magna [4]): 0.125 µg/mL (≈ 0.326 µM) | MIC (Prevotella buccae): 0.06 µg/mL (≈ 0.156 µM) | MIC50 (Prevotella buccae): 0.06 µg/mL (≈ 0.156 µM) | MIC90 (Prevotella buccae): 0.06 µg/mL (≈ 0.156 µM) | MIC [5]: 0.25 µg/mL (≈ 0.652 µM) | MIC50 [5]: 0.25 µg/mL (≈ 0.652 µM) | MIC90 [5]: 2 µg/mL (≈ 5.22 µM) | Activity (Bacteroides fragilis [6]): 90% | MIC (Bacteroides fragilis [7]): 0.125 µg/mL (≈ 0.326 µM) | MIC (Clostridium perfringens [8]): 0.03 µg/mL (≈ 0.0782 µM) | Activity (Clostridium perfringens [9]): 99% | MIC [10]: ≤ 0.016 µg/mL | MIC [11]: 0.25 µg/mL (≈ 0.652 µM) | Activity (Finegoldia magna [12]): 90% | MIC (Porphyromonas levii): ≤ 0.016 µg/mL | MIC [13]: ≤ 0.016 µg/mL | MIC50 [13]: ≤ 0.016 µg/mL | MIC90 [13]: 0.125 µg/mL (≈ 0.326 µM) | MIC [14]: 0.25 µg/mL (≈ 0.652 µM) | MIC50 (Fusobacterium mortiferum): 0.125 µg/mL (≈ 0.326 µM) | MIC90 (Fusobacterium mortiferum): 0.5 µg/mL (≈ 1.3 µM) | MIC50 (Prevotella bivia): 0.06 µg/mL (≈ 0.156 µM) | MIC90 (Prevotella bivia): 0.125 µg/mL (≈ 0.326 µM) | MIC50 (Prevotella denticola): 0.06 µg/mL (≈ 0.156 µM) | MIC90 (Prevotella denticola): 0.25 µg/mL (≈ 0.652 µM) | MIC50 (Prevotella intermedia [15]): 0.03 µg/mL (≈ 0.0782 µM) | MIC90 (Prevotella intermedia [15]): 0.125 µg/mL (≈ 0.326 µM) | MIC (Clostridioides difficile [16]): 1 µg/mL (≈ 2.61 µM) | Activity (Prevotella intermedia [17]): 99% | MIC [18]: 0.125 µg/mL (≈ 0.326 µM) | MIC50 [18]: 0.125 µg/mL (≈ 0.326 µM) | MIC90 [18]: 0.5 µg/mL (≈ 1.3 µM)
